Holding throughout (format): functional
The test system of assay [1] is Staphylococcus aureus. Briefly: In vitro for antibacterial activity against Staphylococcus aureus 209P JC-1.
The test system of assay [2] is Escherichia coli. As to the kind of experiment: In vitro antibacterial activity against Escherichia coli NIHJ JC-2.
Assay [3] concerns Pseudomonas aeruginosa. As to the kind of experiment: in vitro antibacterial activity against Pseudomonas aeruginosa Tsuchijima.
Assay [4] has as its system Pseudomonas aeruginosa. Briefly: Compound was evaluated in vivo for oral antibacterial activity against Pseudomonas aeruginosa 12 at a dose of 4E3. The gist of the method:
(§1)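 Mice were given a systemic infection and then treated by the oral route. Challenge doses in cells per mouse were 5 × 10^8 for S. aureus 50774, 9 × 10^6 for E. coli P-5101 and 4 × 10^3 for P. aeruginosa 12. The protective dose is given in mg/kg.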

The subject of assay [5] is Staphylococcus aureus. Briefly: Compound was evaluated in vivo for oral antibacterial activity against Staphylococcus aureus 50774 at a dose of 5E8. The method in brief:
as §1

Assay [6] has as its system Escherichia coli. Briefly: Compound was evaluated in vivo for oral antibacterial activity against Escherichia coli P-5101 at a dose of 9E6. The gist of the method:
as §1

Values after ≈ are worked out from the molar mass of the structure shown.

These results are taken from ChEMBL document CHEMBL1122526, “Pyridonecarboxylic acids as antibacterial agents. 4. Synthesis and antibacterial activity of 7-(3-amino-1-pyrrolidinyl)-1-ethyl-6-fluoro-1,4 -dihydro-4-oxo-1,8-naphthyridine-3-carboxylic acid and its analogues” (1984).

On to `CCn1cc(C(=O)O)c(=O)c2cc(F)c(N3CCC(O)CC3)nc21`, for which the results for the MIC in assay [1], in assay [2] and in assay [3] were 0.78 µg/mL (≈ 2.33 µM), 3.13 µg/mL (≈ 9.33 µM) and 6.25 µg/mL (≈ 18.6 µM), respectively.
Consider `CCn1cc(C(=O)O)c(=O)c2cc(F)c(N3CCC(NC=O)C3)nc21` (stereo not drawn), for which the MIC is 0.78 µg/mL (≈ 2.24 µM) in assay [1], 0.78 µg/mL (≈ 2.24 µM) in assay [2] and 3.13 µg/mL (≈ 8.99 µM) in assay [3].
With `CCn1cc(C(=O)O)c(=O)c2cc(F)c(N3CCC(OC=O)C3)nc21` (stereo not drawn), the MIC in assay [1] is 0.39 µg/mL (≈ 1.12 µM); in assay [2], 1.56 µg/mL (≈ 4.47 µM); in assay [3], 3.13 µg/mL (≈ 8.96 µM).
On to `CCn1cc(C(=O)O)c(=O)c2cc(F)c(N3CCC(NC)C3)nc21` (stereo not drawn), for which the figures for the MIC in assay [1], in assay [2] and in assay [3] were 0.39 µg/mL (≈ 1.17 µM), 0.2 µg/mL (≈ 0.598 µM) and 1.56 µg/mL (≈ 4.67 µM), respectively. Moreover, the ED50 in assay [4] worked out at 6.5 mg/kg; in assay [5] it was 4.8 mg/kg; in assay [6] it was 1.4 mg/kg.
`CN(C)C1CCN(c2nc3c(cc2F)c(=O)c(C(=O)O)cn3CCF)C1` (stereo not drawn): the MIC in assay [1] amounted to 0.78 µg/mL (≈ 2.13 µM); in assay [2], 0.2 µg/mL (≈ 0.546 µM); in assay [3] it was 6.25 µg/mL (≈ 17.1 µM).
Regarding `NC1CCN(c2nc3c(cc2F)c(=O)c(C(=O)O)cn3CCF)C1` (stereo not drawn), the values for the MIC in assay [1], in assay [2] and in assay [3] were 0.39 µg/mL (≈ 1.15 µM), 0.1 µg/mL (≈ 0.296 µM) and 0.39 µg/mL (≈ 1.15 µM), respectively. Further, the figures for the ED50 in assay [4], in assay [5] and in assay [6] were 6.3 mg/kg, 4.6 mg/kg and 2.8 mg/kg, respectively.
`CCn1cc(C(=O)O)c(=O)c2cc(F)c(N3CC(N)C3)nc21`: the MIC in assay [1] stood at 0.78 µg/mL (≈ 2.55 µM); in assay [2] it was 0.1 µg/mL (≈ 0.326 µM); in assay [3], 0.78 µg/mL (≈ 2.55 µM). Moreover, the ED50 in assay [4] worked out at 12.5 mg/kg; in assay [5], 8.8 mg/kg; in assay [6], 4.1 mg/kg.
For `C=Cn1cc(C(=O)O)c(=O)c2cc(F)c(N3CC(N)C3)nc21`, the MIC came to 1.56 µg/mL (≈ 5.13 µM) in assay [1], 0.1 µg/mL (≈ 0.329 µM) in assay [2] and 0.39 µg/mL (≈ 1.28 µM) in assay [3].
On to `C=Cn1cc(C(=O)O)c(=O)c2cc(F)c(N3CCC(NC(C)=O)C3)nc21` (stereo not drawn), for which the MIC in assay [1] was 1.56 µg/mL (≈ 4.33 µM); in assay [2], 0.78 µg/mL (≈ 2.16 µM); in assay [3] it was 12.5 µg/mL (≈ 34.7 µM).
In the case of `CNC1CCN(c2nc3c(cc2F)c(=O)c(C(=O)O)cn3CCF)C1` (stereo not drawn), the MIC worked out at 0.78 µg/mL (≈ 2.21 µM) in assay [1], 0.2 µg/mL (≈ 0.568 µM) in assay [2] and 0.78 µg/mL (≈ 2.21 µM) in assay [3]. For the same compound, the ED50 in assay [4] stood at 19.3 mg/kg; in assay [5] it was 15 mg/kg; in assay [6], 2.8 mg/kg.
Regarding `CCn1cc(C(=O)O)c(=O)c2cc(F)c(N3CCC(NN)C3)nc21` (stereo not drawn), the results for the MIC in assay [1], in assay [2] and in assay [3] were 0.39 µg/mL (≈ 1.16 µM), 1.56 µg/mL (≈ 4.65 µM) and 12.5 µg/mL (≈ 37.3 µM), respectively.
For the compound `CC(=O)N(C)C1CCN(c2nc3c(cc2F)c(=O)c(C(=O)O)cn3CCF)C1` (stereo not drawn), the MIC in assay [1] turned out to be 0.39 µg/mL (≈ 0.989 µM); in assay [2], 1.56 µg/mL (≈ 3.96 µM); in assay [3], 25 µg/mL (≈ 63.4 µM).
On to `CCn1cc(C(=O)O)c(=O)c2cc(F)c(N3CCC(NCC(F)(F)F)C3)nc21` (stereo not drawn), for which the MIC was found to be 0.78 µg/mL (≈ 1.94 µM) in assay [1], 1.56 µg/mL (≈ 3.88 µM) in assay [2] and 50 µg/mL (≈ 124 µM) in assay [3].
In the case of `CCn1cc(C(=O)O)c(=O)c2cc(F)c(N3CCC(CNC(C)=O)CC3)nc21`, the MIC in assay [1] stood at 0.78 µg/mL (≈ 2 µM); in assay [2] it was 1.56 µg/mL (≈ 4 µM); in assay [3], 25 µg/mL (≈ 64 µM).
For `CCn1cc(C(=O)O)c(=O)c2cc(F)c(N3CCC(N(C)C)C3)nc21` (stereo not drawn), the MIC in assay [1] is 1.56 µg/mL (≈ 4.48 µM); in assay [2], 0.78 µg/mL (≈ 2.24 µM); in assay [3], 6.25 µg/mL (≈ 17.9 µM).
For `CCn1cc(C(=O)O)c(=O)c2cc(F)c(N3CCCC(N)C3)nc21` (stereo not drawn), in that order: 0.78 µg/mL (≈ 2.33 µM), 0.78 µg/mL (≈ 2.33 µM) and 6.25 µg/mL (≈ 18.7 µM).
In the case of `C=Cn1cc(C(=O)O)c(=O)c2cc(F)c(N3CCC(NC=O)C3)nc21` (stereo not drawn), the MIC worked out at 0.78 µg/mL (≈ 2.25 µM) in assay [1], 0.39 µg/mL (≈ 1.13 µM) in assay [2] and 3.13 µg/mL (≈ 9.04 µM) in assay [3].
`CCn1cc(C(=O)O)c(=O)c2cc(F)c(N3CCC(CN)CC3)nc21`: the MIC was found to be 0.39 µg/mL (≈ 1.12 µM) in assay [1], 1.56 µg/mL (≈ 4.48 µM) in assay [2] and 12.5 µg/mL (≈ 35.9 µM) in assay [3].
On the same counts, the results for `CCn1cc(C(=O)O)c(=O)c2cc(F)c(N3CC(N)C(O)C3)nc21` (stereo not drawn) are 1.56 µg/mL (≈ 4.64 µM), 1.56 µg/mL (≈ 4.64 µM) and 3.13 µg/mL (≈ 9.31 µM).
For the compound `C=Cn1cc(C(=O)O)c(=O)c2cc(F)c(N3CCC(N)C3)nc21` (stereo not drawn), the MIC in assay [1] worked out at 0.2 µg/mL (≈ 0.628 µM); in assay [2] it was 0.025 µg/mL (≈ 0.0785 µM); in assay [3] it was 0.2 µg/mL (≈ 0.628 µM). Besides, the ED50 in assay [4] turned out to be 1.6 mg/kg; in assay [5] it was 1.6 mg/kg; in assay [6], 0.72 mg/kg.
For the compound `CCn1cc(C(=O)O)c(=O)c2cc(F)c(N3CCCC(O)C3)nc21` (stereo not drawn), the results for the MIC in assay [1], in assay [2] and in assay [3] were 1.56 µg/mL (≈ 4.65 µM), 3.13 µg/mL (≈ 9.33 µM) and 25 µg/mL (≈ 74.6 µM), respectively.
